Each block holds one compound with its values, some of them ahead of it.
Key:
[1] = tested on: BCL2; conditions: statement in discussion; cited from earlier work
[2] = tested on: BCLXL; conditions: statement in discussion; cited from earlier work
[3] = tested on: patients with previously untreated CLL; parameters: species or system human; conditions: in vivo
[4] = tested on: patients with relapsed/refractory CLL; conditions: phase 1 study, single-agent navitoclax; cited from earlier work
[5] = Navitoclax plasma pharmacokinetics; format: in vivo, human; conditions: for AUC / Cmax / Tmax: human, plasma, po
[6] = tested on: patients with CLL, BCL2 protein low or high subgroups; assay: Association of baseline BCL2 protein expression; format: in vivo, human; conditions: arm A (n = 24) / arms B + C pooled (n = 31)
Summary of the method: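 Baseline bone marrow aspirates (optional consent), fresh: intracellular BCL2 staining by flow cytometry at a central lab within 72 h of collection, gated on CD19/CD5-positive CLL cells. Low/high subgroups split at median expression. Rituximab 375 mg/m2 week 1, then 500 mg/m2 weekly weeks 2–8, ± oral navitoclax (100 mg/day lead-in, then 250 mg/day). Odds ratios of objective response by logistic regression.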

[7] = tested on: patients with previously untreated CLL; assay: Phase 2 randomized three-arm trial: investigator-assessed best response; format: in vivo, human
Summary of the method: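 Open-label multicenter trial, randomized 1:1:1 and stratified by Binet stage and del(17p)/del(11q) (interphase FISH on marrow aspirates). Rituximab 375 mg/m2 week 1, then 500 mg/m2 weekly weeks 2–8, alone or with oral navitoclax (100 mg daily lead-in week, then 250 mg daily for 12 weeks). Investigator response by updated iwCLL at week 12, then every 12 weeks. ORR (CR+PR) with 95% CI; PFS by Kaplan–Meier.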

[8] = in vivo
[9] = ITT population, arm A (n = 40) / arm B (n = 38; navitoclax 12 weeks)
[10] = patients with del(17p), arm A (n = 11) / arm B (n = 12; navitoclax 12 weeks)

Compound: CC1(C)CCC(CN2CCN(c3ccc(C(=O)NS(=O)(=O)c4ccc(NCC5CCOCC5)c([N+](=O)[O-])c4)c(Oc4cnc5[nH]ccc5c4)c3)CC2)=C(c2ccc(Cl)cc2)C1 [ABT-199]
- Affinity for BCL2 [1]: very high affinity
- BCLXL inhibition [2]: effectively no BCLXL inhibition

- Discontinuation of navitoclax due to hyperbilirubinemia ([3]; human): 1 n
- Discontinuation of navitoclax due to neutropenia ([3]; human): 1 n
- Discontinuation of navitoclax due to pain ([3]; human): 1 n
- Discontinuation of navitoclax due to reaction to the infusion of rituximab ([3]; human): 1 n
- Discontinuation of navitoclax due to serum sickness ([3]; human): 1 n
- Discontinuation of navitoclax due to thrombocytopenia ([3]; human): 1 n
- Time of maximum navitoclax concentration (Cmax) after oral administration [5]: approximately 6 h
- AUC ([5]; 100 mg): 10500 ± 4100 ng·h/mL
- Cmax ([5]; 100 mg): 2300 ± 900 ng/mL
- Tmax ([5]; 100 mg): 6 h
- AUC ([5]; 250 mg): 61200 ± 31200 ng·h/mL
- Cmax ([5]; 250 mg): 3700 ± 2000 ng/mL
- Tmax ([5]; 250 mg): 6.1 h
Compound: CC1(C)CCC(c2ccc(Cl)cc2)=C(CN2CCN(c3ccc(C(=O)NS(=O)(=O)c4ccc(N[C@H](CCN5CCOCC5)CSc5ccccc5)c(S(=O)(=O)C(F)(F)F)c4)cc3)CC2)C1 [navitoclax]
- Patients who discontinued navitoclax due to an AE, total ([3]; human): 12 patients
- Incidence of SAEs compared to patients treated with rituximab alone [3]: not increased
- Reports of bleeding [3]: a single AE of self-limited epistaxis
- Overall response rate (ORR) [4]: 35%

Compound: rituximab
- Best response PR [6]: 6 (43%) n (%)
- Best response SD or PD [6]: 8 (57%) n (%)
- Best response: Missing [7, 9]: 3 (8) n (%)
- Complete response (CR) [7, 9]: 0 (0) n (%)
- Partial response (PR) [7, 9]: 14 (35) n (%)
- Progressive disease [7, 9]: 2 (5) n (%)
- Stable disease [7, 9]: 21 (53) n (%)
- Overall response rate (complete [CR] and partial [PR]), investigator-assessed ([7]; arm A / arm B (navitoclax daily for 12 weeks)): 35%
- Best response: Missing [7, 10]: 0 (0) n (%)
- Complete response (CR) [7, 10]: 0 (0) n (%)
- Partial response (PR) [7, 10]: 2 (18) n (%)
- Progressive disease [7, 10]: 1 (9) n (%)
- Stable disease [7, 10]: 8 (73) n (%)
- Anemia/worsening of anemia [3]: 2 (5) n (%)
- Any AEs [3]: 33 (87) n (%)
- Any SAEs [3]: 5 (13) n (%)
- Asthenia [3]: 0 (0) n (%)
- Chills [3]: 0 (0) n (%)
- Diarrhea [3]: 0 (0) n (%)
- GI and abdominal pain [3]: 0 (0) n (%)
- Grade 5 AEs [3]: 3%
- Hyperbilirubinemia [3]: 0 (0) n (%)
- Leukopenia [3]: 1 (3) n (%)
- Liver enzyme increase [3]: 0 (0) n (%)
- Neutropenia [3]: 3 (8) n (%)
- Patients who withdrew from study due to AEs [3]: 0 [0%] n [%]
- Respiratory tract infection [3]: 3 (8) n (%)
- Thrombocytopenia [3]: 0 (0) n (%)
- Vascular hypertensive disorders (hypertension) [3]: 0 (0) n (%)
- Effect of navitoclax on the PK of rituximab [8]: does not affect the PK of rituximab
- Week 8 rituximab concentration, post-infusion [8]: 576 ± 264 (n = 33) μg/mL
- Week 8 rituximab concentration, pre-infusion [8]: 296 ± 175 (n = 33) μg/mL

— publication PMC4643417 (Leukemia & lymphoma, 2015)
